Results from ChEMBL document CHEMBL1800027, “Imidazolopiperazines: hit to lead optimization of new antimalarial agents” (J Med Chem, 2011).

How the values were obtained:
[1] = biological target: Cytochrome P450 2C9 (Homo sapiens, UniProt P11712); experiment: Inhibition of CYP 2C9; format: ADME
[2] = test system: Rattus norvegicus; experiment: Toxicity in rat assessed as adverse effect at 500 mg/kg; format: organism-based; parameters: dose 500 mg/kg; settings: in vivo
[3] = test system: Mus musculus; experiment: Cmax in male BALB/c mouse at 20 mg/kg, po by LC/MS/MS analysis; format: ADME, organism-based; parameters: dose 20 mg/kg, route oral; settings: in vivo
Summary of the method: (§1)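 Male Balb/c mice, n = 3 per group, given 20 mg/kg orally at 8 mL/kg. Vehicle 2.5 mg/mL in 75% PEG300/25% DSW, filtered. Six serial retro-orbital blood samples up to 24 h, heparinized plasma. Plasma extracted with acetonitrile/methanol (3:1) plus internal standard; LC/MS/MS quantitation by positive ESI MRM. Noncompartmental analysis; values normalized to 30 mg/kg. F = (AUCpo·dose iv)/(AUCiv·dose po).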

[4] = in vitro; settings: human, Caco-2
[5] = Half-life in male BALB/c mouse at 5 mg/kg, iv by LC/MS/MS analysis; format: ADME, organism-based; parameters: dose 5 mg/kg, route intravenous; settings: in vivo
Summary of the method: (§2)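 Male Balb/c mice, n = 3 per group, dosed iv via lateral tail vein at 5 mg/kg and 2 mL/kg. Vehicle 2.5 mg/mL in 75% PEG300/25% DSW, filtered. Six serial retro-orbital blood samples up to 24 h, heparinized plasma. Plasma extracted with acetonitrile/methanol (3:1) plus internal standard for LC/MS/MS (positive ESI, MRM). Noncompartmental analysis.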

[6] = biological target: Cytochrome P450 2C19 (Homo sapiens, UniProt P33261); experiment: Inhibition of CYP 2C19; format: ADME
[7] = AUC (0 to infinity) in male BALB/c mouse at 5 mg/kg, iv by LC/MS/MS analysis; format: ADME, organism-based; parameters: time infinity, dose 5 mg/kg, route intravenous; settings: plasma; summary of the method: as §2
[8] = Cytotoxicity against mouse BAF3 cells; format: cell-based; settings: read-out: TC50 (the source's name)
[9] = Cytotoxicity against human Hep2 cells; format: cell-based; settings: HEp-2 cells, read-out: TC50 (the source's name)
[10] = biological target: Cytochrome P450 3A4 (Homo sapiens, UniProt P08684); experiment: Inhibition of CYP 3A4; format: ADME
[11] = test system: Plasmodium berghei; experiment: Antimalarial activity against GFP-tagged Plasmodium berghei ANKA infected in NMRI mouse assessed as reduction in parasitemia at 30 mg/kg, po QD administered 24 hrs post infection for 3 days measured on day 4 post infection; format: functional; parameters: scale not given: the % may be the effect or the level left
[12] = Oral bioavailability in male BALB/c mouse at 20 mg/kg by LC/MS/MS analysis; format: ADME, organism-based; settings: in vivo; summary of the method: as §1
[13] = Cytotoxicity against human 293T cells; format: cell-based; settings: HEK-293T cells, read-out: TC50 (the source's name)
[14] = Cytotoxicity against human HeLa cells; format: cell-based; settings: read-out: TC50 (the source's name)
[15] = biological target: Cytochrome P450 2D6 (Homo sapiens, UniProt P10635); experiment: Inhibition of CYP 2D6; format: ADME
[16] = pampa
[17] = Cytotoxicity against Cricetulus griseus CHO cells; format: cell-based; settings: chinese hamster, read-out: TC50 (the source's name)
[18] = test system: Plasmodium falciparum; experiment: Antimalarial activity against Plasmodium falciparum 3D7 infected in human erythrocytes assessed as decrease in parasitemia after 72 hrs; format: functional, organism-based; settings: 3D7, 72 h
[19] = test system: Mus musculus; experiment: AUC (0 to infinity) in male BALB/c mouse at 20 mg/kg, po by LC/MS/MS analysis; format: ADME, organism-based, Plasma; parameters: time infinity, dose 20 mg/kg, route oral; settings: in vivo; summary of the method: as §1
[20] = in vitro; settings: human, Caco-2; remark: listed apart in the source
[21] = test system: Plasmodium falciparum; experiment: Antimalarial activity against Plasmodium falciparum W2 infected in human erythrocytes assessed as decrease in parasitemia after 72 hrs; format: functional, organism-based; settings: W2, 72 h
[22] = Volume of distribution in male BALB/c mouse at 5 mg/kg, iv by LC/MS/MS analysis; format: ADME, organism-based; parameters: dose 5 mg/kg, route intravenous; settings: in vivo; summary of the method: as §2
[23] = Clearance in male BALB/c mouse at 5 mg/kg, iv by LC/MS/MS analysis; format: ADME, organism-based; parameters: dose 5 mg/kg, route intravenous; settings: in vivo; summary of the method: as §2
[24] = Half life in male BALB/c mouse at 20 mg/kg, po by LC/MS/MS analysis; format: ADME, organism-based; parameters: dose 20 mg/kg, route oral; settings: in vivo; summary of the method: as §1
[25] = Tmax in male BALB/c mouse at 20 mg/kg, po by LC/MS/MS analysis; format: ADME, organism-based; parameters: dose 20 mg/kg, route oral; settings: in vivo; summary of the method: as §1
[26] = biological target: T1, Cytochrome P450 1A2 (Homo sapiens, UniProt P05177); experiment: Inhibition of CYP 1A2; format: ADME
T1 sequence (P05177 whole entry): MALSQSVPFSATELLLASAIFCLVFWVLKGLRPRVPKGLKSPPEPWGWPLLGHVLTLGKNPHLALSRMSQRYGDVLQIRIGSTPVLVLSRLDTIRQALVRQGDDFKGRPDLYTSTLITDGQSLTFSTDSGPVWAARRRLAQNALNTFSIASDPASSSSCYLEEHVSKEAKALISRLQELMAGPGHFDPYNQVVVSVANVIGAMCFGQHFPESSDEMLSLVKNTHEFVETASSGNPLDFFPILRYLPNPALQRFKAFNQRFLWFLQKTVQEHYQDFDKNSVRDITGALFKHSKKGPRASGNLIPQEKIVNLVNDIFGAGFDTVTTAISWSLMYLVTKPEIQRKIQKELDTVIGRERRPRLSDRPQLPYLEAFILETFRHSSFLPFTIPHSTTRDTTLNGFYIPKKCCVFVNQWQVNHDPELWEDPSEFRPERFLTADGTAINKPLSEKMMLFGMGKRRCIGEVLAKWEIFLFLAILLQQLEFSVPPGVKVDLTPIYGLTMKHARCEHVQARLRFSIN

[27] = test system: Plasmodium berghei; experiment: Antimalarial activity against GFP-tagged Plasmodium berghei ANKA infected in NMRI mouse assessed as mouse survival at 30 mg/kg, po QD administered 24 hrs post infection for 3 days measured on day 30 post infection; format: functional
[28] = Cytotoxicity against human HuH7 cells; format: cell-based; settings: Huh-7 cells, read-out: TC50 (the source's name)
[29] = test system: Plasmodium berghei; experiment: Antimalarial activity against GFP-tagged Plasmodium berghei ANKA infected in NMRI mouse assessed as mouse survival at 30 mg/kg, po administered as single dose 24 hrs post infection measured 72 hrs post infection
[30] = in vitro; settings: mouse, microsomes
[31] = test system: Plasmodium berghei; experiment: Antimalarial activity against GFP-tagged Plasmodium berghei ANKA infected in NMRI mouse assessed as mouse survival at 100 mg/kg, po administered as single dose 24 hrs post infection measured on day 30 post infection
[32] = Tmax in female CD1 mouse at 30 mg/kg, po by LC/MS/MS analysis; settings: in vivo
[33] = test system: Plasmodium berghei; experiment: Antimalarial activity against GFP-tagged Plasmodium berghei ANKA infected in NMRI mouse assessed as reduction in parasitemia at 30 mg/kg, po administered as single dose 24 hrs post infection measured 72 hrs post infection; format: functional; parameters: scale not given: the % may be the effect or the level left
[34] = biological target: Voltage-gated inwardly rectifying potassium channel KCNH2 (Homo sapiens, UniProt Q12809)
[35] = in vivo; settings: female, CD1, mouse, plasma, po, 30 mg/kg
[36] = Cmax in female CD1 mouse at 30 mg/kg, po by LC/MS/MS analysis; settings: in vivo
[37] = test system: Mus musculus; experiment: Oral bioavailability in female CD1 mouse at 30 mg/kg by LC/MS/MS analysis; settings: mouse, in vivo
[38] = in vivo; settings: female, CD1, mouse, plasma, iv, 5 mg/kg
[39] = in vivo; settings: female, CD1, mouse, po, 30 mg/kg
[40] = in vitro; settings: rat, microsomes
[41] = in vivo; settings: female, CD1, mouse, iv, 5 mg/kg
[42] = in vivo; settings: female, CD1, mouse, iv, 5 mg/kg; remark: listed apart in the source
[43] = in vivo; settings: female, CD1, mouse, iv, 5 mg/kg; remark: listed apart in the source
[44] = in vitro; settings: human, microsomes

Sequence of Cytochrome P450 2C9 (P11712 whole entry): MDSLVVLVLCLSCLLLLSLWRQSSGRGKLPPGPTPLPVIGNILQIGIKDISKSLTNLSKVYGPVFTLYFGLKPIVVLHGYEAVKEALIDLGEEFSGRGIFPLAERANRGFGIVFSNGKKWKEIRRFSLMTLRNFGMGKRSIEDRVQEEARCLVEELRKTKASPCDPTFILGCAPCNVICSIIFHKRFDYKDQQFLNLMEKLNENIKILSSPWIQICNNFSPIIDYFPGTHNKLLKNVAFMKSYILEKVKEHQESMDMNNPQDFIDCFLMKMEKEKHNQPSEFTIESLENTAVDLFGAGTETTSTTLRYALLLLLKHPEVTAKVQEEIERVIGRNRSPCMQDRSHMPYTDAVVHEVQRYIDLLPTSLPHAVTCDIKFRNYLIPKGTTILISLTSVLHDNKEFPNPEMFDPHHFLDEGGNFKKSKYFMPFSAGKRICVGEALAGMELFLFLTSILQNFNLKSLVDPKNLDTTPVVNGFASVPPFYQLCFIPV
Sequence of Cytochrome P450 2D6 (P10635 whole entry): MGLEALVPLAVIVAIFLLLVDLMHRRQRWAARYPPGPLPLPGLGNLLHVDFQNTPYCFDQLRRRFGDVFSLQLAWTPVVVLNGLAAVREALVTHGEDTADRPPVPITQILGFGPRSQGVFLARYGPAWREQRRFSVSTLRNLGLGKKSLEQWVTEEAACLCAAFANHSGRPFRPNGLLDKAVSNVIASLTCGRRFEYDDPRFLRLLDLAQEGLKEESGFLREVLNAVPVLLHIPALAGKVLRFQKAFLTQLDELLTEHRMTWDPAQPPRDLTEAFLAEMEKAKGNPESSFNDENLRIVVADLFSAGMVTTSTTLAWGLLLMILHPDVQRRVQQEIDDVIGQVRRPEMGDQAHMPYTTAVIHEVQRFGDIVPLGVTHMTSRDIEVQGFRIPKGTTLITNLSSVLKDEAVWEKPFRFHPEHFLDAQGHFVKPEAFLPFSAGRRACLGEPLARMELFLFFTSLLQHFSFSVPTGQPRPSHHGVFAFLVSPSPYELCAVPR
Sequence of Cytochrome P450 2C19 (P33261 whole entry): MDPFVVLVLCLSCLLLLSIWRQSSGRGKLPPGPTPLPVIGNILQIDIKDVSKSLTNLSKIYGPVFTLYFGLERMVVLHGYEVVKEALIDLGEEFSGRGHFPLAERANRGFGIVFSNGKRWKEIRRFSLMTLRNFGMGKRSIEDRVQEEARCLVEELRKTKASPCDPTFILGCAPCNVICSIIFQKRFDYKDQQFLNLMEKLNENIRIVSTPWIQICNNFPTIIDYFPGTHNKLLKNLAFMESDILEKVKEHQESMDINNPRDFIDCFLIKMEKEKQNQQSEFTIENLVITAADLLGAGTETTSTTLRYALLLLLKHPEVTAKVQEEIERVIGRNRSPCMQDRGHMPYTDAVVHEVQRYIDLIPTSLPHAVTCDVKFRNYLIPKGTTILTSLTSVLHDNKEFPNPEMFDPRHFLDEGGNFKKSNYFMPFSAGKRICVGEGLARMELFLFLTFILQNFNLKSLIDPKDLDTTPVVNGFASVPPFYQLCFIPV
Sequence of Voltage-gated inwardly rectifying potassium channel KCNH2 (Q12809 whole entry): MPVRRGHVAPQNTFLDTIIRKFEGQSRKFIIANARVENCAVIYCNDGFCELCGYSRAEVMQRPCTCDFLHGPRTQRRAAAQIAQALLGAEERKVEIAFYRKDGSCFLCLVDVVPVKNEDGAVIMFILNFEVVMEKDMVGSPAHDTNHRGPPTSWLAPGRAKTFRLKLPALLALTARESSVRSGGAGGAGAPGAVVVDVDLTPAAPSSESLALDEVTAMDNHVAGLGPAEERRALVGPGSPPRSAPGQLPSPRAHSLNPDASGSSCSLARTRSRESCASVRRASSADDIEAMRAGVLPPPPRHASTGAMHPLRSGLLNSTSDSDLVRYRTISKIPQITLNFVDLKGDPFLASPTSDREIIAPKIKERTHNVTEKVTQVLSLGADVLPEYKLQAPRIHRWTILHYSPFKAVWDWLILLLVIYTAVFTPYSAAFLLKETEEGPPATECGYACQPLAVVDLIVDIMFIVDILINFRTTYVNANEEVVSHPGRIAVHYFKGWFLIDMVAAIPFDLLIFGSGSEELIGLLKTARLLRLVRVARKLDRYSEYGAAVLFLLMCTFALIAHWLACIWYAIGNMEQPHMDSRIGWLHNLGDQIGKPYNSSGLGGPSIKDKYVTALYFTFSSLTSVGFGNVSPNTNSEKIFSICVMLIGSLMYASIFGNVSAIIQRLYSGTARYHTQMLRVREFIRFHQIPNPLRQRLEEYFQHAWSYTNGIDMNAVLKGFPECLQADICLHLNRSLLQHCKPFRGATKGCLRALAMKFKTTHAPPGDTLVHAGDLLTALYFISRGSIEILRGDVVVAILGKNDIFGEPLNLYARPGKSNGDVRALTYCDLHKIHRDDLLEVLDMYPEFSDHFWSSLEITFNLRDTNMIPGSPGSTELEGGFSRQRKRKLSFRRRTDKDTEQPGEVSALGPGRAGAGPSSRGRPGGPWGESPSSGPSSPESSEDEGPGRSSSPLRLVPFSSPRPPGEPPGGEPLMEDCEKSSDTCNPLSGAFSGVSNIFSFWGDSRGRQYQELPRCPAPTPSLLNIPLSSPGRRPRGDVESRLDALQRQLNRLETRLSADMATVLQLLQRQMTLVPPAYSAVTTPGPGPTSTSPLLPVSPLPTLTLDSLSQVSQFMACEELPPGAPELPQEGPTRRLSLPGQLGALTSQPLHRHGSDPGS
Sequence of Cytochrome P450 3A4 (P08684 whole entry): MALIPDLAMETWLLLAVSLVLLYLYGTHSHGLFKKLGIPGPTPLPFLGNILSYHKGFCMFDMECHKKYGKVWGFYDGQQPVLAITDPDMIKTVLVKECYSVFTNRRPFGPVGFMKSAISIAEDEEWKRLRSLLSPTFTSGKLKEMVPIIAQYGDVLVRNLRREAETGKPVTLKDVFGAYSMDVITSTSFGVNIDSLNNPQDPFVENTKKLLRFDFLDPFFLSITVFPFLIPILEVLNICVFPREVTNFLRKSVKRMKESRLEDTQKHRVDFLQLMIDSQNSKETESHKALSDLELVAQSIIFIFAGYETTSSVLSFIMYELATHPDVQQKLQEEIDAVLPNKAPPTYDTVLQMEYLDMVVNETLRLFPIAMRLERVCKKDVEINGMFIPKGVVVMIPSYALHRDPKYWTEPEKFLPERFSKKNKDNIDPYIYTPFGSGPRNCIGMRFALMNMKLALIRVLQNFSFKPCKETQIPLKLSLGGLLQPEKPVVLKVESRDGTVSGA

## CC(C)(N)C(=O)N1CCn2c(nc(-c3ccc(F)cc3)c2Nc2ccc(F)cc2)C1
[1]
  IC50: > 8.9 µM
[2]
  Activity: Non-toxic
[3]
  Cmax: 1800 nM
[4]
  Papp A→B: 3.05 ×10⁻⁶ cm/s
[5]
  half-life: 6.2 h
[6]
  IC50: > 8.9 µM
[7]
  AUC(0-inf): 3.44 µM·h
[8]
  CC50: > 12 µM
[9]
  CC50: > 12 µM
[10]
  IC50: > 8.9 µM
[11]
  Activity: 99.6%
[12]
  bioavailability: 87%
[13]
  CC50: > 12 µM
[14]
  CC50: > 12 µM
[15]
  IC50: > 8.9 µM
[16]
  permeability: 81%
[17]
  CC50: > 12 µM
[18]
  IC50: 0.02 µM
[19]
  AUC: 17.894 µM·h
[20]
  Papp B→A: 8.38 ×10⁻⁶ cm/s
[21]
  IC50: 0.025 µM
[22]
  Vd: 23.7 L/kg
[23]
  clearance: 60 mL/min/kg
[24]
  half-life: 9 h
[25]
  Tmax: 1.67 h
[26]
  IC50: > 8.9 µM
[27]
  Survival: 14 days
[28]
  CC50: > 12 µM
[29]
  Survival: 7.7 days

## CC(C)(N)C(=O)N1CCn2c(nc(-c3ccc(F)cc3)c2Nc2ccc(Cl)cc2)C1
[30]
  hepatic extraction ratio: 0.17
[31]
  Survival: 13 days
[32]
  Tmax: 1 h
[33]
  Activity: 98%
[34]
  IC50: 2.3 µM
[4]
  Papp A→B: 1.46 ×10⁻⁶ cm/s
[35]
  AUC(0-inf): 28.3 µM·h
[36]
  Cmax: 749 nM
[11]
  Activity: 99.5%
[37]
  F: 158%
[38]
  AUC(0-inf): 2.98 µM·h
[39]
  half-life: 37.6 h
[16]
  permeability: 89%
[18]
  IC50: 0.03 µM
[20]
  Papp B→A: 1.86 ×10⁻⁶ cm/s
[21]
  IC50: 0.024 µM
[40]
  hepatic extraction ratio: 0.43
[41]
  Vd: 40.5 L/kg
[42]
  half-life: 8.7 h
[29]
  Survival: 6 days
[43]
  clearance: 65.2 mL/min/kg
[44]
  hepatic extraction ratio: 0.54
